Test results reported in ChEMBL document CHEMBL1124551, “Nucleic acid related compounds. 57. Synthesis, x-ray crystal structure, lipophilic partition properties, and antiretroviral activities of anomeric 3'-azido-2',3'-dideoxy-2,6-diaminopurine ribosides” (J Med Chem, 1989).

Assays:
[1] = tested on: MT4; assay: Effective dose required to inhibit HIV-induced cytopathogenicity in human MT-4 cells; format: functional; settings: read-out: ED50 (the source's name)
Procedure, shortened: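 After 5 days at 37 °C, viable cells counted by trypan blue exclusion in a hemacytometer. ED₅₀ is the dose giving 50% protection against HIV-induced cytopathogenicity.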

[2] = Effective dose required to inhibit MSV-induced transformation in murine C3H cells; format: functional; settings: Mus musculus, read-out: ED50 (the source's name)
Procedure, shortened: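 Confluent mouse embryo C3H monolayers were infected with 80 focus-forming units of MSV for 90 min. Medium was then replaced with fresh medium holding graded compound concentrations. After 6 days at 37 °C, transformation was scored microscopically. ED₅₀ is the dose that inhibits transformation by 50%.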

[3] = Toxic dose required to cause an alteration of normal C3H cell morphology; format: functional, Mus musculus
Procedure, shortened: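 C3H cell cultures were exposed to graded compound concentrations and examined by microscope. TD is the dose that alters normal cell morphology.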

[4] = Ratio of CD50 and ED50 values against inhibition of HIV in MT-4 cells; format: functional, MT4
[5] = tested on: MT4; assay: Cytotoxic dose required to reduce MT-4 cell viability by 50%

| Structure (SMILES) | EC50 [1] [µM] | EC50 [2] [µM] | TD [3] [µM] | Ratio [4] | CD50 [5] [µM] |
| --- | --- | --- | --- | --- | --- |
| Nc1nc(N)c2ncn([C@H]3CC[C@@H](CO)O3)c2n1 | 3.5 | 19 | > 200 | 115 | 404 |
| [N-]=[N+]=N[C@@H]1C[C@H](N2C=NC3C(=O)N=C(N)N=C32)O[C@@H]1CO (stereo not given in full) | 2.8 | 6.2 | >400 | 59 | 165 |
